pEC50: −log10 of the molar value. Active and inactive are the calls of the source. The rule behind the calls is not given here.

This is an account of results in ChEMBL document CHEMBL1143253, “Strongylophorines: natural product inhibitors of hypoxia-inducible factor-1 transcriptional pathway” (J Med Chem, 2008).

The test system of one test is MDA-MB-231. Nature of the test: Antiinvasive activity against human MDA-MB-231 cells. In kind it is functional, cell-based.
The target of test [1] is T1, Hypoxia inducible factors; HIF-1-alpha, HIF-2-alpha (Homo sapiens, UniProt Q16665+Q99814). The test is described as follows: Inhibition of hypoxia-induced HIF1 transcriptional activation in human U251-HRE cells by luciferase reporter assay. In kind it is cell-based. Put shortly: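 Stably transfected U251 glioma cells carrying a luciferase reporter driven by three HRE copies, seeded 10000/well and grown 24 h. Compounds in 2-propanol were tested at 1–100 µM for 16 h at 1% O2/5% CO2/94% N2. Cells were lysed and Bright-Glo luminescence read, normalized to vehicle, with ≥15-fold hypoxic induction required. EC50 derived from dose–response; triplicate.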
On the technique in general: Reporter assays use an easily measured gene product as a stand-in for the process of interest.

Test [2] can be described thus: Decrease in protein expression of HIF1-alpha in human U251-HRE cells under hypoxic condition at 30 uM. It counts as functional, cell-based. Put shortly:
(§1)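 U251-HRE cells (1 × 10^5) plated in six-well plates, treated after 24 h for 4 h under hypoxia; normoxic and compound-free hypoxic lanes included. Lysis in PBS/0.1% NP-40 with sonication, 100 µg protein on 12.5% polyacrylamide gels. Probed with monoclonal anti-HIF-1α and anti-VEGF (1:500), β-tubulin (1:10000) loading control, HRP anti-mouse secondary, ECL detection.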

A short description of test [3]: Decrease in protein expression of VEGF in human U251-HRE cells under hypoxic condition at 30 uM. In kind it is functional, cell-based. In short, it runs like this: as §1
In test [4] the target is T1, Hypoxia inducible factors; HIF-1-alpha, HIF-2-alpha. The test is described as follows: Inhibition of hypoxia-induced HIF1 transcriptional activation in human U251-pGL3 cells at 30 uM by luciferase reporter assay. In kind it is cell-based. Put shortly:
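Counter-screen in U251-pGL3 cells, where firefly luciferase is driven by the SV40 promoter/enhancer, run in parallel with the HRE reporter assay. Cells incubated with compound under hypoxia (1% O2), then lysed and luciferase luminescence read. Data normalized to vehicle; triplicate.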

The nature of test [5]: Cytotoxicity against human U251-HRE cells at 100 uM after 16 hrs by MTT assay. It counts as functional. Put shortly: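 U251-HRE glioma cells seeded 10000/well, left 24 h, then exposed to compound 16 h at 37 °C under normoxia (the hypoxic arm ran 24 h in a hypoxic incubator). Medium replaced with fresh medium plus 20 µL MTT (1.5 mg/mL) for 3 h, formazan dissolved in DMSO, absorbance read at 570 nm. Percent cytotoxicity from treated vs control A570; triplicate, SE.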
(Tetrazolium dyes change colour on reduction, which living cells bring about.)

As to `C[C@@]12CC[C@H]3[C@]4(CCC[C@]3(C)C(=O)OC4)[C@H]1CC[C@](C)(O)[C@H]2Cc1cc(O)ccc1O`, the pEC50 – broadly, the negative decadic logarithm of the EC50, by convention in mol/L – in the test on MDA-MB-231 is 4.80. The EC50 (in general, the concentration needed to bring the measured effect to its halfway point) in test [1] was determined as 6 µM. Also, the outcome in test [2] and in test [3] was Active. Also, the outcome in test [4] was inactive.
`C[C@@]12CC[C@H]3[C@](C)(CCC[C@]3(C)C(=O)O)[C@H]1CC[C@]1(C)Oc3ccc(O)cc3C[C@@H]21` registered an EC50 in test [1] of 13 µM. The result in test [2] and in test [3] was Active. Moreover, the outcome in test [4] was inactive.
In the case of `C[C@@]12CC[C@H]3[C@]4(CCC[C@]3(C)C(=O)OC4)[C@H]1CC[C@]1(C)Oc3ccc(O)cc3C[C@@H]21`, at 100 µM the inhibition in test [5] was 17%. The EC50 in test [1] was found to be 8 µM. Further, the outcome in test [2] and in test [3] was Active. Further, the outcome in test [4] was inactive.
